According to ChEMBL document CHEMBL5620402, “Development of submicromolar 17β-HSD10 inhibitors and their in vitro and in vivo evaluation” (Eur J Med Chem, 2023):

Tests used:
[1] = PBS buffer - Octanol distribution coefficient, logD of the compound at pH 7.4 by UHPLC-DAD-MS analysis; type: physicochemical
Procedure, shortened: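 Compound (0.25 mg) was put into 500 μL of a 1:1 water–octanol (logP) or PBS pH 7.4–octanol (logD) mixture. Samples were shaken 30 min and centrifuged 10 min at 10,000 rcf. Each phase was quantified by UHPLC-DAD-MS against calibration lines.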

[2] = Aqueous solubility, logS of the compound at pH 7.4 phosphate buffer by nephelometry assay; type: physicochemical
Procedure, shortened: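 Nephelometry of compound suspensions in phosphate buffer pH 7.4. Stock was 160 μg/mL, sonicated and auto-diluted over 0–160 μg/mL, with higher stocks (640 μg/mL, 2.54 mg/mL) used if needed. Wells were shaken 30 s and laser-scanned. Solubility was derived by segmental linear regression.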

[3] = biological target: T1, 3-hydroxyacyl-CoA dehydrogenase type-2 (Homo sapiens) (UniProt Q99714); test: Inhibition of recombinant 17beta-HSD10 (unknown origin) expressed in Escherichia coli BL21 (DE3) assessed as residual activity at 10 uM using acetoacetyl-CoA as substrate by SAAC method relative to control
T1 sequence (whole entry): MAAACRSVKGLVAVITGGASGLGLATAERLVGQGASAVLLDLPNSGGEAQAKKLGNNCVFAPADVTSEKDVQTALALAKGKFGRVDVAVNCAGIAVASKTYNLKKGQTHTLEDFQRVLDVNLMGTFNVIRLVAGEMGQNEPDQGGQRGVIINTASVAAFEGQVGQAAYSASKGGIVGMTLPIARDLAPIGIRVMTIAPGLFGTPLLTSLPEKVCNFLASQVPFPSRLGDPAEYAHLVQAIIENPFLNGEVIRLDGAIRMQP
Procedure, shortened: (§1)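 Recombinant 17β-HSD10 from E. coli BL21(DE3), 0.15 μg, was mixed with 320 μmol/L NADH in Tris-HCl pH 7.4 assay buffer. It was preincubated 5 min at 37 °C with 1 or 10 μM inhibitor or vehicle, then 320 μmol/L acetoacetyl-CoA was added. A340 was followed for 5 min. Residual activity is % of control, triplicate mean ± SD, with t-test versus control.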

[4] = biological target: T1, 3-hydroxyacyl-CoA dehydrogenase type-2 (Homo sapiens); test: Inhibition of recombinant 17beta-HSD10 (unknown origin) expressed in Escherichia coli BL21 (DE3) assessed as residual activity at 1 uM using acetoacetyl-CoA as substrate by SAAC method relative to control; procedure, shortened: as §1
[5] = biological target: T2, 3-hydroxyacyl-CoA dehydrogenase type-2 (Homo sapiens, UniProt Q99714); test: Inhibition of recombinant 17beta-HSD10 (unknown origin) expressed in Escherichia coli BL21 (DE3) assessed as residual activity using acetoacetyl-CoA as substrate by SAAC method
T2 sequence (Q99714 whole entry): T1 sequence (whole entry)
Procedure, shortened: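 Recombinant 17β-HSD10 from E. coli BL21(DE3), 0.15 μg, was mixed with 320 μmol/L NADH in 10 mM Tris-HCl pH 7.4 buffer (150 mM NaCl, 1 mM DTT, 0.001% Tween 20, 0.01% BSA). It was preincubated 5 min at 37 °C with inhibitor, then 320 μmol/L acetoacetyl-CoA was added. A340 was followed for 5 min. IC50 came from non-linear regression of ≥3 independent runs in triplicate; Ki was calculated from IC50 per Cer et al.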

Sus scrofa [6] = species on record: Sus scrofa; test: Inhibition of pig brain mitochondrial Complex I assessed as rotenone-sensitive rate of the NADH oxidation by measuring activity by spectrophotometric ally method (reference value: 100 + /- 3.3%); parameters: scale not given: the % may be the effect or the level left; conditions: Mitochondria
Procedure, shortened: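 Sonicated pig brain mitochondria (1 mg/mL protein) were held in 25 mM KH2PO4, 5 mM MgCl2 pH 7.2 with 2 mM KCN. They were incubated with 50 μM drug for 30 min at 30 °C. The reaction was started with coenzyme Q10 and NADH (100 μM each), and A340 was read for 5 min. The rotenone (10 μM)-insensitive background was subtracted. At least three measurements.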

Sus scrofa [7] = species on record: Sus scrofa; test: Inhibition of pig brain mitochondrial Complex II and III assessed as antimycin A-sensitive rate of cytochrome c reduction upon addition of succinate by measuring activity by spectrophotometric ally method (reference value: 100 + /- 5.6%); parameters: scale not given: the % may be the effect or the level left; conditions: Mitochondria
[8] = Inhibition of complex II linked mitochondrial respiration in isolated pig brain mitochondria by O2k respirometry; parameters: species or system Sus scrofa
Procedure, shortened: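 Respirometry (Oxygraph-2k) of purified pig brain cortex mitochondria in state 3. Substrates were malate + pyruvate + ADP (Complex I) or ADP + rotenone + succinate (Complex II). One chamber was titrated with compound (10–20 concentrations, final 1.25–500 μM) and the other with DMSO; rates were expressed relative to DMSO. IC50 came from four-parameter logistic fits.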

SH-SY5Y = test: Cytotoxicity against human SH-SY5Y cells assessed as change in ATP level at 1 uM measured after 48 hrs by CellTiter-Glo assay; type: toxicity, cell-based
Procedure, shortened: (§2)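 HEK293 or SH-SY5Y cells in DMEM with 10% FBS, 2 mM glutamine and NEAA were seeded at 7,500 cells per well and grown 24 h. They were then exposed to 1 or 10 μM compound (final 1% DMSO) for 48 h. ATP was read by CellTiter-Glo luminescence after CellTox Green, normalised to 1% DMSO and 100 μM valinomycin controls. At least two experiments in tetraplicate.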

HEK293 = test: Cytotoxicity against human HEK293 cells assessed as change in ATP level at 10 uM measured after 48 hrs by CellTiter-Glo assay; type: toxicity, cell-based; conditions: hek293, 48 h; procedure, shortened: as §2
[9] = biological target: T1, 3-hydroxyacyl-CoA dehydrogenase type-2 (Homo sapiens); test: Binding affinity to 17beta-HSD10 (unknown origin) assessed as increase in denaturation temperature by differential scanning fluorimetry (DSF) assay; conditions: dose 25-50 µM
Procedure, shortened: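 Thermal shift assay with 1.43 μM 17β-HSD10 in 100 mM potassium phosphate pH 8.0 with SYPRO Orange (1:1000). Compounds were tested at 25 and 50 μmol/L. Fluorescence (Ex/Em 490/575) was recorded over 25–90 °C at 1 °C/min and Tm taken from melting curves. Triplicate; mean ± SD.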

[10] = Cmax in male albino Wistar rat plasma at 60 mg/kg, po measured upto 1440 mins by HPLC-MS analysis; type: ADME, organism-based
Procedure, shortened: (§3)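 Oral gavage via blunt needle into the stomach of male wild-type rats. Dose was 60 mg/kg from a 16 mM solution in 10% NMP, 25% Kolliphor EL and 65% saline. Rats were sacrificed at 15 time-points from 5 to 1440 min, 3 per point. Plasma and brain were analysed by HPLC-MS with non-compartmental analysis; values are mean ± SE of three.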

[11] = Tmax in male albino Wistar rat plasma at 60 mg/kg, po measured upto 1440 mins by HPLC-MS analysis; type: ADME, organism-based
Procedure, shortened: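 Single oral gavage of a 16 mM solution (blunt needle via oesophagus into stomach) to male wild-type rats, in 10% NMP, 25% Kolliphor EL and 65% saline. Three animals were killed at each of 15 time points from 5 to 1440 min and exsanguinated. Plasma levels were measured by HPLC-MS. Non-compartmental analysis gave mean ± SE of three.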

[12] = Tmax in male albino Wistar rat brain at 60 mg/kg, po measured upto 1440 mins by HPLC-MS analysis; type: ADME, organism-based; procedure, shortened: as §3
[13] = Partition coefficient between Water and Octanol, logP of the compound by UHPLC-DAD-MS analysis; conditions: pH 7.4

Structure (SMILES) | logD [1] | logS0 [2] | Activity [3] [%] | Activity [4] [%] | IC50 [5] [nM] | Ki [5] [nM] | Activity (Sus scrofa [6]) [%] | Activity (Sus scrofa [7]) [%] | IC50 [8] [nM] | Activity (SH-SY5Y) | Activity (HEK293) | Activity [9] | Cmax [10] [nM] | Tmax [11] [min] | Tmax [12] [min] | logP [13]
CC(=O)Nc1ccc2nc(NC(=O)Nc3ccc(O)c(Cl)c3)sc2c1 | 3.35 | -4.55 | 22 | 49.5 | 340 | 250 | 24.3 | 97.4 | 27000 | Non-Toxic | Non-Toxic | Dose-Dependent Effect | 13.5 | 35 | 35 | 3.66
O=C(Nc1ccc(O)c(Cl)c1)Nc1nc2ccc(C(=O)O)cc2s1 | 0.75 | -4.36 | 17.5 | 50 | 310 | 230 | 87.7 |  | 260000 | Non-Toxic | Non-Toxic | Dose-Dependent Effect | 6.85 | 25 | 40 | 1.19
COc1ccc2nc(NC(=O)Nc3ccc(O)c(C(F)(F)F)c3)sc2c1 | 5.06 | -4.48 | 13 | 39.8 | 570 | 440 | 5.3 | 52.2 | 98000 |  | Non-Toxic |  |  |  |  | 4.28
NC(=O)c1ccc2nc(NC(=O)Nc3ccc(O)c(Cl)c3)sc2c1 | 3.34 | -4.78 | 38.3 | 50 | 840 | 650 | 25.2 | 99.7 |  | Non-Toxic | Non-Toxic |  |  |  |  | 3.32
